pIC50, pKi: −log10 of the molar value. Calls of active or inactive are those of the source. The calls are words filed in the database; no cut-off is given here.
How the values were obtained:
[1] = target: Protein-tyrosine kinase 2-beta (Homo sapiens) (UniProt Q14289); test: Inhibition of human full-length N-terminal GST-fused PYK2 (1 to 967 (end)residues) expressed in baculovirus expression system at 20 uM measured after 1 hr in presence of peptide substrate and ATP by off-chip mobility shift assay relative to control
Outline: (§1)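 Off-chip mobility shift assay. Product and substrate peptides were separated; activity was taken as P/(P+S). Complete reaction was set as 0% inhibition and enzyme-free background as 100%. Run in triplicate, mean ± SD.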

[2] = target: Fibroblast growth factor receptor 1 (Homo sapiens) (UniProt P11362); test: Inhibition of human N-terminal GST-fused FGFR1 cytoplasmic domain (398 to 822 (end)residues) expressed in baculovirus expression system at 20 uM measured after 1 hr in presence of peptide substrate and ATP by off-chip mobility shift assay relative to control; outline: as §1
[3] = Antiproliferative activity against human HCC827 Gefitinib-resistant (GR) cells assessed as reduction in cell viability measured after 72 hrs by MTS assay
[4] = target: T1, Ephrin type-B receptor 4 (Homo sapiens) (UniProt P54760); test: Inhibition of human N-terminal GST-fused EPHB4 cytoplasmic domain (577 to 987 (end)residues) expressed in baculovirus expression system at 20 uM measured after 1 hr in presence of peptide substrate and ATP by off-chip mobility shift assay relative to control; outline: as §1
T1 sequence (whole entry): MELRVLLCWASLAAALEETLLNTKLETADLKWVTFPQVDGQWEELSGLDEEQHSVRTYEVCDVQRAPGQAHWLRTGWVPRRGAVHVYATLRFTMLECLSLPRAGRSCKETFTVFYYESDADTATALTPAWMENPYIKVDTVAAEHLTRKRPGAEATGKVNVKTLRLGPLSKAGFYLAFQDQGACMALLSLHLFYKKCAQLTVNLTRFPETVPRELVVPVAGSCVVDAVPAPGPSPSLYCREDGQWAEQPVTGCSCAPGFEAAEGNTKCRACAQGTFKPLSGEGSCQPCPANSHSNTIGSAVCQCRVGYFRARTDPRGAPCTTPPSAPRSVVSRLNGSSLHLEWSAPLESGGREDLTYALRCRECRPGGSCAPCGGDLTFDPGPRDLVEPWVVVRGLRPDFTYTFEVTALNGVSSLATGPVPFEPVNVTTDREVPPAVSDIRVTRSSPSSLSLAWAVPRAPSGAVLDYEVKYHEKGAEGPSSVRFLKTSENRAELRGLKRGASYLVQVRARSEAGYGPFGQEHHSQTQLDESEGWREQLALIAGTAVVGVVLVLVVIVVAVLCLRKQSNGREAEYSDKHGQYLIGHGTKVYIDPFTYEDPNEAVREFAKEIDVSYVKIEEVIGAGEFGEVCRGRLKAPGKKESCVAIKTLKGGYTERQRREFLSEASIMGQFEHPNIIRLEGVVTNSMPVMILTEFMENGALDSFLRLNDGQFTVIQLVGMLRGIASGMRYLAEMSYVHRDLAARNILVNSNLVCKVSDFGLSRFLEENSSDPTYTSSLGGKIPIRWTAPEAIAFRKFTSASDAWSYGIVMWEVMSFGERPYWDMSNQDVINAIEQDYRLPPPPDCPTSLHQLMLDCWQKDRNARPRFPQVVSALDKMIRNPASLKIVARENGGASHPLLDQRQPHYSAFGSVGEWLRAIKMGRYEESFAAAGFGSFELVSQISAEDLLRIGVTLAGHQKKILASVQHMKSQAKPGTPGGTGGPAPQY

[5] = target: Platelet-derived growth factor receptor alpha (Homo sapiens) (UniProt P16234); test: Inhibition of human N-terminal GST-fused PDGFRalpha cytoplasmic domain (550 to 1089 (end)residues) expressed in baculovirus expression system at 20 uM measured after 1 hr in presence of peptide substrate and ATP by off-chip mobility shift assay relative to control; outline: as §1
[6] = Inhibition of human full-length N-terminal GST-fused SRC (1 to 536 (end)residues) expressed in baculovirus expression system at 20 uM measured after 1 hr in presence of peptide substrate and ATP by off-chip mobility shift assay relative to control; outline: as §1
Protein smoothened [7] = target: T2, Protein smoothened (Homo sapiens, UniProt Q99835); test: Displacement of [3H]-cyclopamine from SMO receptor (unknown origin) expressed in HEK293T cell membranes measured after 4 hrs by liquid scintillation spectrometry.; set-up: species or system Cell membrane
Outline: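 Incubation of 15 μg HEK293T-WT SMO membranes (Kd 20 nM, Bmax 6.2 pmol/mg) with 25 nM [3H]-cyclopamine and varied compound, 4 h at RT, in 50 mM HEPES, 5 mM MgCl2, 0.02% BSA. Nonspecific binding was taken with 25 μM compound plus vismodegib. Bound ligand was separated on PEI-soaked GF/C filters, washed with ice-cold PBS/0.01% Triton X-100, and counted by scintillation; IC50 converted to Ki by Cheng–Prusoff.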

Protein smoothened [8] = target: T2, Protein smoothened; test: Inhibition of SMO in human HCC827 Gefitinib-resistant (GR) cells assessed as reduction in GLI1 expression at antiproliferative IC50 measured after 72 hrs by Western blot analysis; format: functional, cell-based; settings: HCC827 Gefitinib-resistant (GR) cell
[9] = target: T3, Tyrosine-protein kinase ITK/TSK (Homo sapiens) (UniProt Q08881); test: Inhibition of human full-length N-terminal GST-fused ITK (2 to 620 (end)residues) expressed in baculovirus expression system at 20 uM measured after 1 hr in presence of peptide substrate and ATP by off-chip mobility shift assay relative to control; outline: as §1
T3 sequence (whole entry): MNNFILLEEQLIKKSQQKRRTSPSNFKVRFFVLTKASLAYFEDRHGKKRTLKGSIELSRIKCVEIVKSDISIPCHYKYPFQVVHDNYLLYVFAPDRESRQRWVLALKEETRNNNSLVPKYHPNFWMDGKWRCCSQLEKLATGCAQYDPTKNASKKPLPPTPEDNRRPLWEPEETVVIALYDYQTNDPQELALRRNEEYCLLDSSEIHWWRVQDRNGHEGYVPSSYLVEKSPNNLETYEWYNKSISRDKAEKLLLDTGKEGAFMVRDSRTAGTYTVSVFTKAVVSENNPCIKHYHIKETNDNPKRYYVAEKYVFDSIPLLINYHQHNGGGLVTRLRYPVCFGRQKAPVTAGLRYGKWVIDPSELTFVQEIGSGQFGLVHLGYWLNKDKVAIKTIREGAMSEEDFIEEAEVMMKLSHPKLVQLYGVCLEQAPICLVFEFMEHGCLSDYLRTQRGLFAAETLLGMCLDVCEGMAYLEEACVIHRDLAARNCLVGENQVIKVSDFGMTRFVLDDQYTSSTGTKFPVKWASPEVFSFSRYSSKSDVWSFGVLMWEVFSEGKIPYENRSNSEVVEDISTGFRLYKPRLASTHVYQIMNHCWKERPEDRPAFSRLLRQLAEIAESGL

[10] = Antiproliferative activity against human PC9-OR cells assessed as reduction in cell viability measured after 72 hrs by MTS assay
Homo sapiens = species on record: Homo sapiens; test: Inhibition of human full-length N-terminal His-tagged ABL (2 to 1130 (end)residues) expressed in baculovirus expression system at 20 uM measured after 1 hr in presence of peptide substrate and ATP by off-chip mobility shift assay relative to control; outline: as §1

Chain of Protein-tyrosine kinase 2-beta (Homo sapiens) (Q14289 whole entry, looked up, the tested form may be a part): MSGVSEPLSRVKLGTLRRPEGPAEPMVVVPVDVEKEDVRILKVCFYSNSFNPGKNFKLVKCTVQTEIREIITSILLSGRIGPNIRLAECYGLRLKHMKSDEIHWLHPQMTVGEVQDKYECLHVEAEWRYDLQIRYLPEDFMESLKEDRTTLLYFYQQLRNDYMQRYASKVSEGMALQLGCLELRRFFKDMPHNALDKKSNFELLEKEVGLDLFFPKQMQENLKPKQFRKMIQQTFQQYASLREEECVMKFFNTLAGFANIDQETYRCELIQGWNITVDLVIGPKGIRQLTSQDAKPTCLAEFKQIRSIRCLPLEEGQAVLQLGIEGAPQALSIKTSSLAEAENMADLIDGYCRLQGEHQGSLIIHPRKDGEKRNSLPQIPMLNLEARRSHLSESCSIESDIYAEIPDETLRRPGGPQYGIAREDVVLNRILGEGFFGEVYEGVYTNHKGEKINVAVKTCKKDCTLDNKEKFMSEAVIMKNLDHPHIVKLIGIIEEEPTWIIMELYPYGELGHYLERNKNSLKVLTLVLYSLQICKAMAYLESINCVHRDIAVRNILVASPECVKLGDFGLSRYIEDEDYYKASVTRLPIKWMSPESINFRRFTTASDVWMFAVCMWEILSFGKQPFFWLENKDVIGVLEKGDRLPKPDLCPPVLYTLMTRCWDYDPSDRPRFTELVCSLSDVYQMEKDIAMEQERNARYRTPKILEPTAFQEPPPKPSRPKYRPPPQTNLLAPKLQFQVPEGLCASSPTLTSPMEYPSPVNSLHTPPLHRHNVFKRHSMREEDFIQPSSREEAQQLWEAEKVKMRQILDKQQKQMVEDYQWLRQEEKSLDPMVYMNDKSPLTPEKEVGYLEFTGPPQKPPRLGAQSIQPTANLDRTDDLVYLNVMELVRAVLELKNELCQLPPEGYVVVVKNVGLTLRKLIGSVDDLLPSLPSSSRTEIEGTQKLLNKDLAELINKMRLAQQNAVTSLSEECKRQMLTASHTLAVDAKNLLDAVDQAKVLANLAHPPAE
Chain of Fibroblast growth factor receptor 1 (Homo sapiens) (P11362 22-822 limits assumed): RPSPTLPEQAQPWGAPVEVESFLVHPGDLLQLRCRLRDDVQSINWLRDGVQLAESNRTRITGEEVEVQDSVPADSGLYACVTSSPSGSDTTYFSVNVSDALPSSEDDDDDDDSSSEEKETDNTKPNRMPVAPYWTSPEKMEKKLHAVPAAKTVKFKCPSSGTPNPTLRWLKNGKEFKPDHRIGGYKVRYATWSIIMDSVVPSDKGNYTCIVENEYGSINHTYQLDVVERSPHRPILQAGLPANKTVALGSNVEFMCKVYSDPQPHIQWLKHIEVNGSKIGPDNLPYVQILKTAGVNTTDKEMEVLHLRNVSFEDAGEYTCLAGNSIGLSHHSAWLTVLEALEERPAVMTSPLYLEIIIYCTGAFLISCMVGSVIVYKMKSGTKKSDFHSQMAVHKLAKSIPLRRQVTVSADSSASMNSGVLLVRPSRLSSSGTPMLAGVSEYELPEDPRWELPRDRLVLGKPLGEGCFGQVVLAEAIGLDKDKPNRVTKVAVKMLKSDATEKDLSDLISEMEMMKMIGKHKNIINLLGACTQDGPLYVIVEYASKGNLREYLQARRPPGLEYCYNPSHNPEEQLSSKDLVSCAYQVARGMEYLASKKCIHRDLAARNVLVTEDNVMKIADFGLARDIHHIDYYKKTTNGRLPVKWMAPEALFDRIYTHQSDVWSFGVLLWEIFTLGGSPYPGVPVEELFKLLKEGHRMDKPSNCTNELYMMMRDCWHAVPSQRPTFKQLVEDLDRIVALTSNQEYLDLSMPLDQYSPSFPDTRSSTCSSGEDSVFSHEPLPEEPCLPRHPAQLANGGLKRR
Chain of Platelet-derived growth factor receptor alpha (Homo sapiens) (P16234 whole entry, the tested form may be a part): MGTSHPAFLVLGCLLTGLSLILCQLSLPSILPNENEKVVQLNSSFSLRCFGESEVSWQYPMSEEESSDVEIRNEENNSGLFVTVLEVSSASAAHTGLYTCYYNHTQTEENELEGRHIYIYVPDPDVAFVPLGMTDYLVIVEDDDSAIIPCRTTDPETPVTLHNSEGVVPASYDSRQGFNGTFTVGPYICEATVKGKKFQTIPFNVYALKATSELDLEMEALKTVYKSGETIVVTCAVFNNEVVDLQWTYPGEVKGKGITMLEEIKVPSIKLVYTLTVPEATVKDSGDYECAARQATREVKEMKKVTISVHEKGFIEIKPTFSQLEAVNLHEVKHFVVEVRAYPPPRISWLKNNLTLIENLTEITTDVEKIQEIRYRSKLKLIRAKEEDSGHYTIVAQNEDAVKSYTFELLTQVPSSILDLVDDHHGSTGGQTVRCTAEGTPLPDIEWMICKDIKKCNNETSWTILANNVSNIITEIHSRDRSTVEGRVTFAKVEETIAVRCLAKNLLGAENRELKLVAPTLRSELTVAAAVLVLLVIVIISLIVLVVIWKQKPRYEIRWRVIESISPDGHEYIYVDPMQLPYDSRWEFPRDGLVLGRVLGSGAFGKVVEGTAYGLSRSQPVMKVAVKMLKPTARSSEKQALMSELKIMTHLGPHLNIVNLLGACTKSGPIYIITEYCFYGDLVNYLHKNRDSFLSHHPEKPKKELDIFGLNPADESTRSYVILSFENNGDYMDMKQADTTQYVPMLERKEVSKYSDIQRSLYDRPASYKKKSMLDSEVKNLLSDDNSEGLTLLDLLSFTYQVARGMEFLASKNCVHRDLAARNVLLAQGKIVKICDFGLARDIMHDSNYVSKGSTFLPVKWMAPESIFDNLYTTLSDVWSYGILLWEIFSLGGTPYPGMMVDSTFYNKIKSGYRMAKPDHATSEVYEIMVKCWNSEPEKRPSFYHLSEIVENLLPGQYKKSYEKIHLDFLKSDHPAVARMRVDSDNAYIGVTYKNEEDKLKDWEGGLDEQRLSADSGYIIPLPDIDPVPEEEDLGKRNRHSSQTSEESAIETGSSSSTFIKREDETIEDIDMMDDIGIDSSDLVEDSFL
T2 sequence (Q99835 whole entry): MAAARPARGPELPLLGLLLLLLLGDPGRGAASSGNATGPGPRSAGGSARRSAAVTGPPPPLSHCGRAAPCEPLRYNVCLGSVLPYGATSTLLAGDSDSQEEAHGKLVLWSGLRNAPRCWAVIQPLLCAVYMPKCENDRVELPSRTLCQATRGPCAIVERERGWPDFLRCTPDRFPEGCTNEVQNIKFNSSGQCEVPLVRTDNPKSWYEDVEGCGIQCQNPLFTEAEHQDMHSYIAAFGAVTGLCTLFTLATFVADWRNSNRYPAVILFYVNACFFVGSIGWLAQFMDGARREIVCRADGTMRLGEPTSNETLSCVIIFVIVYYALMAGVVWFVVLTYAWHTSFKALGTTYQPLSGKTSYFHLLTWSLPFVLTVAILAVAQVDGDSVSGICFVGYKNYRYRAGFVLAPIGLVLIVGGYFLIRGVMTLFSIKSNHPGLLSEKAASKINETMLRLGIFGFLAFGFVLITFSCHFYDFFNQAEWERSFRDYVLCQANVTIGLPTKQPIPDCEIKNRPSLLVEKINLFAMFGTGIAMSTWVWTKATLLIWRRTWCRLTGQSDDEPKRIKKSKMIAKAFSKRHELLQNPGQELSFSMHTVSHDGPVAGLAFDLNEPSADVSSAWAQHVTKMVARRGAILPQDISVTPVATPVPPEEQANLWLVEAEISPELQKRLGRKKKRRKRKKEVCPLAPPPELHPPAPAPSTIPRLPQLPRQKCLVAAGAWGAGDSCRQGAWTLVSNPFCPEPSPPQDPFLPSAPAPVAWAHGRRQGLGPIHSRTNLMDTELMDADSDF

| Compound | inhibition [1] [%] | inhibition [2] [%] | pIC50 [3] | inhibition [4] [%] | inhibition [5] [%] | inhibition [6] [%] | pKi (Protein smoothened [7]) | GLI1 expression reduction (qualitative) (Protein smoothened [8]) | inhibition [9] [%] | pIC50 [10] | inhibition (Homo sapiens) [%] |
| --- | --- | --- | --- | --- | --- | --- | --- | --- | --- | --- | --- |
| Cc1ccc(NC(=O)CN2C(=O)/C(=N\NC(=O)c3cc(Br)ccc3O)c3ccc(Cl)cc32)cc1 | 49.7 | 71.8 | 5.29 | 63 | 56.5 | 64.3 | 7.55 | Active | 58.9 | 5.64 | – |
| O=C(CN1C(=O)/C(=N\NC(=O)c2cc(Br)ccc2O)c2c(Br)cccc21)Nc1ccc([N+](=O)[O-])cc1 | 45.1 | 81.6 | 5.45 | 70.8 | 63.3 | 50.7 | 8.05 | Active | 56.7 | 5.39 | 67.9 |
| Cc1ccc(NC(=O)CN2C(=O)/C(=N\NC(=O)c3cc(Br)ccc3O)c3ccccc32)cc1 | 49.9 | 91.7 | 4.97 | 93.3 | 76.2 | 49.3 | 6.73 | Active | 70.3 | 5.02 | 74.9 |
| Cc1ccc(NC(=O)CN2C(=O)/C(=N\NC(=O)c3cc(Br)ccc3O)c3ccc(Br)cc32)cc1 | 48.5 | 71.4 | 5.36 | 62.5 | 56.7 | 56.5 | 7.96 | Active | 52.8 | 5.68 | 63.5 |
